Test results as given in PubChem BioAssay AID623898 (Johns Hopkins Ion Channel Center, 2012).
Several values for one entry are separate records, joined by “and”; a condition that tells them apart may be missing. Identical values can stand only once. Activity calls are given as the source filed them.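 How the source made its calls: active means over 50% block of current through the KCNK9 TASK-3 potassium channel at 10 µM compound; inactive means the rest.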

molecular target: Potassium channel subfamily K member 9 (Homo sapiens) (UniProt Q9NPC2); assay: blockers of KCNK9 channel currents – cell-based, automated electrophysiology, HEK293, SAR follow-up (AID 623898); details: HEK293 KCNK9, QPatch automated patch clamp current
How it was run: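 Test system – HEK293 cells with tetracycline-inducible stable human KCNK9 expression · Times – 5 min per concentration step · Measure – per-cell IC50 from Hill fit with unit slope, fractional current block · Compound – cumulative compound concentration series on each cell · Detection – automated whole-cell voltage clamp, current at -30 mV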

Sequence of Potassium channel subfamily K member 9 (Homo sapiens) (Q9NPC2 whole entry, looked up): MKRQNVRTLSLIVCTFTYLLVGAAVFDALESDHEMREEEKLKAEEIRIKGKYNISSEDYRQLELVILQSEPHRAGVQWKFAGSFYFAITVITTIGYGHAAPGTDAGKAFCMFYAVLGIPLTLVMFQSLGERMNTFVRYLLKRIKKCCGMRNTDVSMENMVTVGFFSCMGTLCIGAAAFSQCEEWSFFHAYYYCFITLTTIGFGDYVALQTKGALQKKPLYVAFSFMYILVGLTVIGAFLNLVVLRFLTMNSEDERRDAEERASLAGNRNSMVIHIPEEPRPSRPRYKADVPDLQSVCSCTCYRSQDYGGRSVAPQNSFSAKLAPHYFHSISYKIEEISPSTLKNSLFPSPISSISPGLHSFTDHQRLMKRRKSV

SMILES	IC50	outcome
COc1ccccc1C(=O)Nc1cccc(NC(=O)c2ccccc2C(C)C)c1	670 nM	
CCOc1ccccc1C(=O)Nc1cccc(NC(=O)C2CCCC2)c1	490 nM	
Cc1cccc(C(=O)Nc2cccc(NC(=O)c3ccccc3OCC(C)C)c2)c1	2520 nM	
CCOc1ccccc1NC(=O)c1cccc(NC(=O)c2cccc(C(F)(F)F)c2)c1	2100 nM	
COc1ccccc1NC(=O)c1cccc(NC(=O)C2CCCC2)c1	3160 nM	
CCOc1ccccc1C(=O)Nc1cccc(NC(=O)c2ccccc2OC)c1	180 nM	
Cc1cccc(C(=O)Nc2cccc(NC(=O)c3ccccc3C)c2)c1	480 nM	
Cc1ccccc1C(=O)Nc1cccc(NC(=O)c2ccccc2)c1	270 nM	
Cc1cccc(C(=O)Nc2cccc(NC(=O)c3ccco3)c2)c1	950 nM	
COc1ccccc1C(=O)Nc1cccc(NC(=O)c2ccccc2OC(F)(F)F)c1	600 nM	
CCOc1ccccc1C(=O)Nc1cccc(NC(=O)c2cccc(C)c2)c1	380 nM	
O=C(Nc1cccc(NC(=O)C2CCCCC2)c1)c1ccccc1	8100 nM	
COc1ccccc1C(=O)Nc1cccc(NC(=O)c2cccc(C)c2)c1	1490 nM	
CCOc1ccccc1C(=O)Nc1cccc(NC(=O)c2ccccc2C(F)(F)F)c1	250 nM	
O=C(Nc1cccc(NC(=O)c2ccc(C(F)(F)F)cc2)c1)c1ccccc1		inactive
CCOc1ccccc1NC(=O)c1cccc(NC(=O)c2ccccc2OC(F)(F)F)c1	1490 nM	
CCOc1ccccc1NC(=O)c1cccc(NC(=O)c2ccccc2)c1	2140 nM	
Cc1ccc(C(=O)Nc2cccc(NC(=O)c3ccccc3)c2)cc1		inactive
O=C(Nc1cccc(NC(=O)c2ccccn2)c1)c1ccccc1	6100 nM	
CCOc1ccccc1NC(=O)c1cccc(NC(=O)c2cccc(C)c2)c1	2380 nM	
COc1ccccc1C(=O)Nc1cccc(NC(=O)c2ccccc2OC)c1	710 nM	
CCOc1ccccc1NC(=O)c1cccc(NC(=O)C2CCCCC2)c1	1110 nM	
Cc1cccc(C(=O)Nc2cccc(NC(=O)c3ccccc3OC(F)(F)F)c2)c1	990 nM	
Cc1cccc(C(=O)Nc2cccc(NC(=O)c3cccc(C)c3)c2)c1	2240 nM	
COc1cccc(C(=O)Nc2cccc(NC(=O)c3ccccc3)c2)c1	420 nM	
CCOc1ccccc1NC(=O)c1cccc(NC(=O)c2ccccc2C(F)(F)F)c1	520 nM	
COc1ccccc1NC(=O)c1cccc(NC(=O)c2ccccc2)c1	8480 nM	
O=C(Nc1cccc(NC(=O)c2ccccc2C(F)(F)F)c1)c1ccccc1	850 nM	
CCOc1ccccc1NC(=O)c1cccc(NC(=O)CC2CCCC2)c1	3900 nM	
CCOc1ccccc1NC(=O)c1cccc(NC(=O)CC2CCCCC2)c1	4730 nM	

Further lines, results first:

IC50	outcome	SMILES
590 nM		CC(CC1CC2CCC1C2)n1c(-c2ccco2)n[nH]c1=S (centres undefined)
410 nM and 680 nM		C[C@@H]([C@@H]1CC2CC[C@H]1C2)n1c(-c2ccsc2)n[nH]c1=S
680 nM		C[C@H](C1CCCCC1)n1c(-c2ccsc2)n[nH]c1=S
510 nM		C[C@H](C1CCCCC1)n1c(-c2ccco2)n[nH]c1=S
	inactive	CC(C)n1c(-c2ccco2)n[nH]c1=S
490 nM		CC(C1CC2CCC1C2)n1c(-c2ccco2)nn(CCc2ccncc2)c1=S (centres undefined)
	inactive	C[C@H]([C@@H]1CC2CC[C@H]1C2)n1c(-c2ccsc2)n[nH]c1=S
950 nM		CC(C1CC2CCC1C2)n1c(-c2ccccc2Cl)n[nH]c1=S (centres undefined)
410 nM		C[C@@H]([C@@H]1CC2CC[C@H]1C2)n1c(-c2ccco2)n[nH]c1=S
5480 nM		COc1ccc(CCSc2nnc(-c3ccco3)n2C(C)C2CC3CCC2C3)cc1OC (centres undefined)
1720 nM		CC(C1CC2CCC1C2)n1c(-c2cccc(N(C)C)c2)n[nH]c1=S (centres undefined)
6660 nM		C[C@@H](C1CCCCC1)n1c(-c2ccco2)n[nH]c1=S
250 nM and 230 nM		CC(C1CC2CCC1C2)n1c(-c2ccco2)n[nH]c1=S (centres undefined)
250 nM		CC(C1CC2CCC1C2)n1c(-c2ccccc2F)n[nH]c1=S (centres undefined)
1040 nM		COc1ccccc1-c1n[nH]c(=S)n1C(C)C1CC2CCC1C2 (centres undefined)
760 nM		Cc1cccc(-c2n[nH]c(=S)n2C(C)C2CC3CCC2C3)c1 (centres undefined)
960 nM		Cc1ccccc1-c1n[nH]c(=S)n1C(C)C1CC2CCC1C2 (centres undefined)
620 nM		CC(C1CC2CCC1C2)n1c(-c2ccsc2)n[nH]c1=S (centres undefined)
960 nM		CC(C1CC2CCC1C2)n1c(-c2cccc(Cl)c2)n[nH]c1=S (centres undefined)
330 nM		COc1ccc(-c2n[nH]c(=S)n2C(C)C2CC3CCC2C3)cc1 (centres undefined)
1240 nM		CC(C1CC2CCC1C2)n1c(-c2ccccc2)n[nH]c1=S (centres undefined)
280 nM		COc1cccc(-c2n[nH]c(=S)n2C(C)C2CC3CCC2C3)c1 (centres undefined)
940 nM		CC(C1CC2CCC1C2)n1c(-c2ccoc2)n[nH]c1=S (centres undefined)
3780 nM		S=c1[nH]nc(-c2ccco2)n1CC1CCCCC1
